# A selection: hits, their analogues and other compounds. The true share with any hit is near 2.3%.
# TWEAK-Fn14 inh: inhibitors of TWEAK-Fn14 interaction signaling; actives 2% (n = 360,000); inhibition, % at 10 µM; TWEAK-stimulated Fn14 reporter cells, luciferase luminescence, 8 h; in the data active = inhibition above about 50%
# TROY NFkB inh: blocks TROY-dependent signaling in reporter cells | inhibition, % at 10 µM | actives 0.98% (n = 360,000) | Q293 LMP1-TROYcd NF-kB luciferase reporter, 4 h;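 active = compounds whose plate-normalised and pattern-corrected inhibition of the luciferase reporter signal at the single screening dose is 50% or more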
# EWS-Fli block: inhibitors of EWS/Fli oncoprotein transcriptional activity | A673 NR0B1-luciferase reporter, viability-normalised | inhibition, % at 12.6 µM | actives 0.67% (n = 350,000) | AID 651661;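 active = mean inhibition of at least 50% after viability correction, with every replicate also passing that limit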;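 also: firefly luciferase signal divided by Alamar Blue viability fluorescence both relative to DMSO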
# XiGFP reactiv: reactivates the inactive X chromosome in mouse fibroblasts; actives 0.055% (n = 360,000); activation, % at 7.58 µM; XiGFP mouse fibroblasts, % GFP-positive cells imaging, 3 d; cells co-treated with 5-aza-dC sensitizer; scaled so ellipticine positive control = 100%; AID 743238;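 active = mean normalized replicate activation at least 10% and every replicate at or above 10%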
#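 Material: XiGFP fibroblasts, SV40-immortalized; Buffer or medium: DMEM containing 5-aza-dC; Compound dosing: single point; Times: 3 days compound exposure.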
# FN deposit inh: fibronectin deposition inhibition; actives 0.086% (n = 350,000); AH1F fibroblasts, Alexa488-fibronectin deposition fluorescence, overnight; inhibition, % at 12.6 µM; AID 743247;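 active = mean inhibition across replicates of 30% or more, regardless of how many single replicates reach that level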
#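 Test system: AH1F fibroblast monolayer depositing Alexa488-labelled fibronectin into matrix. Input: 10000 cells per well. Technique: fluorescence, ex 485 nm, em 525 nm. Buffer or medium: DMEM plus 2% serum, read in PBS. Timing: 1 h cell adhesion before compound, then overnight fibronectin incubation. Compound: single dose, pinned. Read-out basis: inhibition from reduced deposited-fibronectin fluorescence.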
# LGR2 inh: Drosophila LGR2 receptor signaling inhibition; HEK293 LGR2, CRE-luciferase, bursicon-stimulated, 4 h; AID 720647; inhibition, % at 9.99 µM; actives 0.35% (n = 380,000);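 active = drop in luminescence signal, shown as inhibition above about 50% in the replicate tests, limit read from the data, passing the limit was not always enough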;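 also: agonist challenge used bursicon conditioned medium at about half maximal strength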
# Hits are given with their value; - = inactive; ? = inconclusive; . = no result shown; ! = a repeat was not active.
SMILES,TWEAK-Fn14 inh,TROY NFkB inh,EWS-Fli block,XiGFP reactiv,FN deposit inh,LGR2 inh
CC(=O)NC12CC3CC(C1)CC(C(=O)OCC(=O)NC(=O)c1cccn1C)(C3)C2,-,-,.,.,-,.
O=C1C(Cl)=C(NCCc2ccccc2)C(=O)c2ccccc21,-,-,-,-,-,-
Cn1c(=N)n(CC(=O)c2ccccc2)c2ccccc21,-,-,65.1,?,-,-
CN(C)CC(C)(C)CNS(=O)(=O)c1ccc(Cl)c(Cl)c1,-,52!,-,-,-,-
CC(=O)N(C)C[C@@H]1Oc2cc(C#CC3CC3)ccc2S(=O)(=O)N([C@H](C)CO)C[C@H]1C,.,.,-,-,-,-
COCCc1nc2ccc(C(=O)NCc3cccc(-n4cccn4)c3)cc2o1,-,-,.,-,-,-
Cc1noc(C)c1NC(=O)Nc1ccc2c(c1)C(=O)N([C@H](C)CO)C[C@H](C)[C@@H](CN(C)C)OCCCC[C@@H](C)O2,.,.,-,-,.,-
CCOC(=O)c1c(-c2ccccc2)csc1NC(=O)CSc1nnc(C)s1,79,-,.,-,-,-
CCCCc1ccc(NC(=O)CSc2nc(=O)n(CCN(C)C)c3c2CCC3)cc1,-,-,-,-,-,-
CCC(=O)N(C1=C(NC)C(=O)c2ccccc2C1=O)C(C)C,61,-,-,-,-,-
C=CCc1cccc(/C=N/NC(=O)CNc2cccc3ccccc23)c1O,69,-,-,-,-,.
CCC(=O)N1[C@H](CO)[C@H](c2ccc(-c3ccncc3)cc2)[C@@H]1CN(C)C(C)=O,.,.,-,-,-,-
COc1cc(C(=O)/C=C/c2cccnc2)c([N+](=O)[O-])cc1OC,-,-,-,-,-,63.7
C[C@H]1CN([C@@H](C)CO)C(=O)c2cccc(NC(=O)c3ccncc3)c2O[C@@H]1CN(C)Cc1ccc(Oc2ccccc2)cc1,.,.,-,.,.,.
Cc1sc2nc3ccc(NCc4ccco4)nn3c(=O)c2c1C,91,-,.,.,.,.
CCCNC(=O)Nc1ccc2c(c1)C(=O)N(C)C[C@@H](OC)[C@H](C)CN(Cc1ccccn1)[C@@H](C)CO2,.,.,-,-,-,-
COc1cc(C2CC(=O)c3c([nH]c(C(=O)OCCOC(C)C)c3C)C2)cc(OC)c1OC (stereo unspecified),61.4,-,-,-,-,-
CCS(=O)(=O)N1CCN(c2ccc([N+](=O)[O-])c(NCc3ccccc3)c2)CC1,-,-,.,.,.,.
CC(=O)N1[C@@H](CO)[C@H](c2ccccc2)C12CN(C(=O)c1ccccc1)C2,.,.,-,-,.,-
COc1ccc(C#Cc2cccc(-c3nc(C(=O)Nc4ccc(-c5ccccc5)cc4)cc4c3[C@@H](CCO)N(S(=O)C(C)(C)C)C4)c2)cc1OC (stereo partly specified),.,.,-,-,-,-
CCCOCCOC(=O)c1[nH]c2c(c1C)C(=O)CC(c1cc(OC)ccc1OC)C2 (stereo unspecified),-,-,56.1,-,-,-
Cc1ccc2nc(-c3ccc(NC(=O)COCC(=O)O)cc3)sc2c1,-,-,-,-,-,-
Cc1onc(-c2ccccc2)c1CNC(=O)Nc1ccc(C(F)(F)F)cc1,-,50,-,-,-,-
C[C@@H]1CN([C@H](C)CO)S(=O)(=O)c2ccc(-c3cccnc3)cc2O[C@@H]1CN(C)C(=O)CC1CC1,.,.,-,-,.,-
COc1cccc(CN2CCCCN3[C@H](CO)[C@@H](c4ccc(C#Cc5cccnc5)cc4)[C@H]3C2)c1,.,.,69,-,.,-
SMILES,TWEAK-Fn14 inh,TROY NFkB inh,EWS-Fli block,XiGFP reactiv,FN deposit inh,LGR2 inh
O=C(Cc1ccccc1)Nc1cccc([N+](=O)[O-])c1,-,-,-,-,-,-
CSc1ccc(S(=O)(=O)N2CCC(C(=O)NCCCn3ccnc3)CC2)cc1,83,-,.,-,-,-
N#C[C@@H]1N[C@H](CO)[C@@H]1c1ccc(C#Cc2ccccc2F)cc1,.,.,-,-,-,-
CCC(=O)N1C[C@@H](C)[C@@H](OC)CN(C)C(=O)c2ccc(NC(=O)c3cc(C)on3)cc2OC[C@@H]1C,.,.,-,-,-,-
c1ccc(N=Nc2ccc(C3=NCCO3)cc2)cc1,-,-,-,-,-,80.9
C[C@@H]1CCCCO[C@H](CN(C)CC2CC2)[C@H](C)CN([C@@H](C)CO)C(=O)c2cc(NS(=O)(=O)c3ccc(Cl)cc3)ccc2O1,.,.,-,-,.,-

# Screening data (PubChem)
